According to ChEMBL document CHEMBL1141682, “Discovery of novel potent and selective dipeptide hepatitis C virus NS3/4A serine protease inhibitors” (Bioorg Med Chem Lett, 2008):
Blank lines part the entries; values can stand above or below the compound they belong to.

Experiments:
[1] = Metabolic stability in human liver microsomess after 15 mins at 5 uM; type: ADME, Microsome; settings: liver microsomes
Summary of the method: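 Compound at 5 µM was incubated with human liver microsomes for 15 min at 37 °C. Stability is expressed as percent of compound metabolized.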

[2] = system: Hepatitis C virus; test: Inhibition of HCV replication in human HuH7-Rep cells containing subgenomic bicistronic clone; type: functional, organism-based, Hepacivirus hominis; settings: Huh-7
Summary of the method: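 Huh7 cells carried the subgenomic bicistronic replicon clone ET with a luciferase reporter. EC50 is the concentration that cut luciferase signal by 50% relative to untreated control.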

[3] = Inhibition of full length HCV NS3/4A protease; parameters: species or system Hepacivirus hominis
Summary of the method: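 Full-length recombinant genotype 1 NS3 protease was run with a truncated NS4A cofactor in a biochemical assay. Inhibition constants (Ki) are reported.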

[4] = Plasma concentration in Sprague-Dawley rat at 10 mg/kg, po after 4 hrs; type: ADME, organism-based; parameters: dose 10 mg/kg, route oral
Summary of the method: (§1)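 Male SD rats (n = 2 per route) got a single dose: 2 mg/kg IV in 20% hydroxypropyl-β-cyclodextrin, or 10 mg/kg oral in 50% PEG400 with 2.5% vitamin E-TPGS. Plasma was sampled out to 8 h. Heart and liver levels were taken at 8 h. Oral half-life was fitted over 2–8 h. Bioavailability compares oral against IV exposure.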

[5] = Oral bioavailability in Sprague-Dawley rat at 10 mg/kg, po; type: ADME, organism-based; settings: in vivo; summary of the method: as §1
[6] = Half life (2 to 8 hrs) in Sprague-Dawley rat at 10 mg/kg, po; type: ADME, organism-based; parameters: dose 10 mg/kg, route oral; settings: in vivo; summary of the method: as §1
[7] = Plasma concentration in Sprague-Dawley rat at 2 mg/kg, iv after 4 hrs; type: ADME, organism-based; parameters: dose 2 mg/kg, route intravenous; summary of the method: as §1
[8] = Half life (2 to 8 hrs) in Sprague-Dawley rat at 2 mg/kg, iv; type: ADME, organism-based; parameters: dose 2 mg/kg, route intravenous; settings: in vivo
[9] = Drug level in Sprague-Dawley rat liver at 2 mg/kg, iv after 8 hrs; type: ADME, organism-based; parameters: dose 2 mg/kg, route intravenous; settings: read-out: Drug uptake; summary of the method: as §1
[10] = Plasma concentration in Sprague-Dawley rat at 2 mg/kg, iv after 8 hrs; type: ADME, organism-based; parameters: dose 2 mg/kg, route intravenous; summary of the method: as §1
[11] = Plasma concentration in Sprague-Dawley rat at 2 mg/kg, iv after 1 hr; type: ADME, organism-based; parameters: dose 2 mg/kg, route intravenous; summary of the method: as §1
[12] = AUC (0 to infinity) in Sprague-Dawley rat at 10 mg/kg, po; type: ADME, organism-based; parameters: time infinity, dose 10 mg/kg, route oral; settings: plasma; summary of the method: as §1
[13] = Volume of distribution in steady state in Sprague-Dawley rat at 2 mg/kg, iv; type: ADME, organism-based; parameters: dose 2 mg/kg, route intravenous; settings: in vivo, read-out: Vdss; summary of the method: as §1
[14] = Cmax in Sprague-Dawley rat at 10 mg/kg, po; type: ADME, organism-based; parameters: dose 10 mg/kg, route oral; settings: in vivo; summary of the method: as §1
[15] = system: Rattus norvegicus; test: Clearance in Sprague-Dawley rat at 2 mg/kg, iv; type: ADME, organism-based; parameters: dose 2 mg/kg, route intravenous; settings: in vivo; summary of the method: as §1
[16] = Plasma concentration in Sprague-Dawley rat at 10 mg/kg, po after 8 hrs; type: ADME, organism-based; parameters: dose 10 mg/kg, route oral; summary of the method: as §1
[17] = Plasma concentration in Sprague-Dawley rat at 2 mg/kg, iv after 2 hrs; type: ADME, organism-based; parameters: dose 2 mg/kg, route intravenous; summary of the method: as §1
[18] = AUC (0 to 8 hrs) in Sprague-Dawley rat at 10 mg/kg, po; type: ADME, organism-based; parameters: time < 8 hr, dose 10 mg/kg, route oral; settings: plasma; summary of the method: as §1
[19] = Drug level in Sprague-Dawley rat liver at 10 mg/kg, po after 8 hrs; type: ADME, organism-based; parameters: dose 10 mg/kg, route oral; settings: read-out: Drug uptake; summary of the method: as §1
[20] = system: MT4; test: Cytotoxicity against human MT4 cells by LTR-luciferase assay; type: functional
Summary of the method: (§2)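 Cytotoxicity was tested in MT4-LTR-Luc and Huh7-CMV-Luc reporter cell lines. Results are given as CC50.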

[21] = Plasma concentration in Sprague-Dawley rat at 10 mg/kg, po after 0.5 hrs; type: ADME, organism-based; parameters: dose 10 mg/kg, route oral; summary of the method: as §1
[22] = system: Huh-7; test: Cytotoxicity against human HuH7 cells by CMV-luciferase assay; type: functional; summary of the method: as §2
[23] = AUC (0 to 8 hrs) in Sprague-Dawley rat at 2 mg/kg, iv; type: ADME, organism-based; parameters: time < 8 hr, dose 2 mg/kg, route intravenous; settings: plasma; summary of the method: as §1
[24] = system: Rattus norvegicus; test: AUC (0 to infinity) in Sprague-Dawley rat at 2 mg/kg, iv; type: ADME, organism-based, Plasma; parameters: time infinity, dose 2 mg/kg, route intravenous; settings: in vivo; summary of the method: as §1
[25] = Plasma concentration in Sprague-Dawley rat at 10 mg/kg, po after 2 hrs; type: ADME, organism-based; parameters: dose 10 mg/kg, route oral; summary of the method: as §1
[26] = Plasma concentration in Sprague-Dawley rat at 2 mg/kg, iv after 0.33 hrs; type: ADME, organism-based; parameters: dose 2 mg/kg, route intravenous; summary of the method: as §1
[27] = Tmax in Sprague-Dawley rat at 10 mg/kg, po; type: ADME, organism-based; parameters: dose 10 mg/kg, route oral; settings: in vivo; summary of the method: as §1
[28] = Plasma concentration in Sprague-Dawley rat at 2 mg/kg, iv after 0.12 hrs; type: ADME, organism-based; parameters: dose 2 mg/kg, route intravenous; summary of the method: as §1
[29] = Permeability from apical to basolateral side of human Caco-2 cells; type: ADME, cell-based
[30] = Plasma concentration in Sprague-Dawley rat at 10 mg/kg, po after 1 hr; type: ADME, organism-based; parameters: dose 10 mg/kg, route oral; summary of the method: as §1
[31] = Drug level in Sprague-Dawley rat heart at 10 mg/kg, po after 8 hrs; type: ADME, organism-based; parameters: dose 10 mg/kg, route oral; summary of the method: as §1
[32] = Drug level in Sprague-Dawley rat heart at 2 mg/kg, iv after 8 hrs; type: ADME, organism-based; parameters: dose 2 mg/kg, route intravenous; settings: read-out: Drug uptake; summary of the method: as §1

metabolized at 0.25 h, 5 µM [1]: 82.4%
EC50 [2]: 23.9 nM
Ki [3]: 0.4 nM
SMILES: COc1ccc2c(O[C@@H]3C[C@H]4C(=O)N[C@]5(C(=O)NS(=O)(=O)C6CC6)C[C@H]5/C=C\CCCCCC(=O)N4C3)cc(-c3nc(C(C)C)cs3)nc2c1

metabolized at 0.25 h, 5 µM [1]: 98%
EC50 [2]: 18 nM
Ki [3]: 0.65 nM
SMILES: COc1ccc2c(O[C@@H]3C[C@H]4C(=O)N[C@]5(C(=O)NS(=O)(=O)C6CC6)C[C@H]5/C=C\CCCCCCC(=O)N4C3)cc(-c3nc(C(C)C)cs3)nc2c1

EC50 [2]: 3.97 nM
Ki [3]: 0.5 nM
SMILES: COc1ccc2c(O[C@@H]3C[C@H]4C(=O)N[C@]5(C(=O)NS(=O)(=O)C6CC6)C[C@H]5/C=C\CCCCCCC(=O)N4C3)cc(-c3cscn3)nc2c1

metabolized at 0.25 h, 5 µM [1]: 100%
EC50 [2]: 1.9 nM
Ki [3]: 0.1 nM
SMILES: COc1ccc2c(O[C@@H]3C[C@H]4C(=O)N[C@]5(C(=O)NS(=O)(=O)C6CC6)C[C@H]5/C=C\CCCCCCC(=O)N4C3)cc(-c3nccs3)nc2c1Br

metabolized at 0.25 h, 5 µM [1]: 100%
EC50 [2]: 16.8 nM
Ki [3]: 1 nM
SMILES: COc1ccc2c(O[C@@H]3C[C@H]4C(=O)N[C@]5(C(=O)NS(=O)(=O)C6CC6)C[C@H]5/C=C\CCCCCCC(=O)N4C3)cc(-c3nccs3)nc2c1

metabolized at 0.25 h, 5 µM [1]: 91.5%
EC50 [2]: 20.4 nM
Ki [3]: 0.9 nM
SMILES: COc1ccc2c(O[C@@H]3C[C@H]4C(=O)N[C@]5(C(=O)NS(=O)(=O)C6CC6)C[C@H]5/C=C\CCCCCCC(=O)N4C3)cc(-c3csc(NC(C)C)n3)nc2c1

More lines, now with the values behind:

SMILES: COc1ccc2c(O[C@@H]3C[C@H]4C(=O)N[C@]5(C(=O)NS(=O)(=O)C6CC6)C[C@H]5/C=C\CCCCCCC(=O)N4C3)cc(-c3nc(C(C)C)cs3)nc2c1C
EC50 [2]: 5.84 nM
Ki [3]: 2.8 nM

SMILES: COc1ccc2c(O[C@@H]3C[C@H]4C(=O)N[C@]5(C(=O)O)C[C@H]5/C=C\CCCCCCC(=O)N4C3)cc(-c3csc(NC(C)C)n3)nc2c1
EC50 [2]: 1980 nM
Ki [3]: 46 nM

SMILES: COc1ccc2c(O[C@@H]3C[C@H]4C(=O)N[C@]5(C(=O)NS(=O)(=O)C6CC6)C[C@H]5/C=C\CCCCCCC(=O)N4C3)cc(-c3nccs3)nc2c1C
metabolized at 0.25 h, 5 µM [1]: 98.4%
EC50 [2]: 4.37 nM
Ki [3]: 0.5 nM

SMILES: COc1ccc2c(O[C@@H]3C[C@H]4C(=O)N[C@]5(C(=O)NS(=O)(=O)C6CC6)C[C@H]5/C=C\CCCCCC(=O)N4C3)cc(-c3nc(C(C)C)cs3)nc2c1C
metabolized at 0.25 h, 5 µM [1]: 50.2%
EC50 [2]: 3.55 nM
Ki [3]: 0.2 nM

SMILES: COc1ccc2c(O[C@@H]3C[C@H]4C(=O)N[C@]5(C(=O)O)C[C@H]5/C=C\CCCCCCC(=O)N4C3)cc(-c3nc(C(C)C)cs3)nc2c1
EC50 [2]: 5040 nM
Ki [3]: 18 nM

SMILES: COc1ccc2c(O[C@@H]3C[C@H]4C(=O)N[C@]5(C(=O)NS(=O)(=O)C6(C)CC6)C[C@H]5/C=C\CCCCCC(=O)N4C3)cc(-c3nc(C(C)C)cs3)nc2c1Cl
concentration at 4 h [4]: 0.363 µg/mL
bioavailability [5]: 31%
half-life [6]: 2.73 h
concentration at 4 h [7]: 0.139 µg/mL
half-life [8]: 2.49 h
concentration at 8 h [9]: 3660 ng/g
concentration at 8 h [10]: 0.053 µg/mL
concentration at 1 h [11]: 0.449 µg/mL
AUC(0-inf) [12]: 3.61 µg·h/mL
Vd [13]: 2.75 L/kg
Cmax [14]: 0.715 µg/mL
metabolized at 0.25 h, 5 µM [1]: 42.6%
CL [15]: 3.94 L/h/kg
concentration at 8 h [16]: 0.133 µg/mL
concentration at 2 h [17]: 0.29 µg/mL
AUC(0-t) at 8 h [18]: 3.07 µg·h/mL
concentration at 8 h [19]: 7660 ng/g
CC50 [20]: > 20000 nM
concentration at 0.5 h [21]: 0.698 µg/mL
CC50 [22]: > 20000 nM
AUC(0-t) at 8 h [23]: 1.96 µg·h/mL
AUC [24]: 2.154 µg·h/mL
concentration at 2 h [25]: 0.632 µg/mL
concentration at 0.33 h [26]: 0.708 µg/mL
Tmax [27]: 0.75 h
concentration at 0.12 h [28]: 1.5 µg/mL
Papp A→B [29]: 111 nm/s
EC50 [2]: 3.76 nM
concentration at 1 h [30]: 0.693 µg/mL
concentration at 8 h [31]: 35.8 ng/g
concentration at 8 h [32]: 15.1 ng/g
Ki [3]: 0.2 nM

SMILES: COc1ccc2c(O[C@@H]3C[C@H]4C(=O)N[C@]5(C(=O)NS(=O)(=O)C6(C)CC6)C[C@H]5/C=C\CCCCCC(=O)N4C3)cc(-c3nc(C(C)C)cs3)nc2c1C
metabolized at 0.25 h, 5 µM [1]: 28.8%
EC50 [2]: 14.1 nM
Ki [3]: 0.4 nM

SMILES: COc1ccc2c(O[C@@H]3C[C@H]4C(=O)N[C@]5(C(=O)NS(=O)(=O)C6CC6)C[C@H]5/C=C\CCCCCC(=O)N4C3)cc(-c3nc(C(C)C)cs3)nc2c1Cl
EC50 [2]: 11.7 nM
Ki [3]: 0.4 nM

SMILES: COc1ccc2c(O[C@@H]3C[C@H]4C(=O)N[C@]5(C(=O)O)C[C@H]5/C=C\CCCCC[C@H](NC(=O)OC5CCCC5)C(=O)N4C3)cc(-c3csc(NC(C)C)n3)nc2c1 [CILUPREVIR]
metabolized at 0.25 h, 5 µM [1]: 28.5%
EC50 [2]: 1.63 nM
Ki [3]: 0.3 nM
